Assay outcomes (PubChem BioAssay)
VIM-2 inh – inhibitors of Pseudomonas aeruginosa VIM-2 metallo-beta-lactamase; inhibition, % at 5.6 µM; purified VIM-2, nitrocefin hydrolysis, epi-absorbance fluorescence; 290,000 compounds, 0.89% hits;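 active = inhibition above the mean of all tested compounds plus 3 SD, cutoff set per screening run, cut at about 7.5% in these data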;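 also: red hydrolysis product quenches plate fluorescence so inhibitors raise well fluorescence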
DNA FID counter – displaces DNA intercalator in HCV helicase counter-screen; DNA fluorescent intercalator displacement, fluorescence; inhibition, % at 7.9 µM; 290,000 compounds, 0.17% hits; AID 1845; in the data active = inhibition above about 37%;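 also: higher means more ethidium bromide displaced from hairpin DNA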
UBC9 SUMO inh – blocks human SUMOylation mediated by UBC9; HTRF SUMOylation assay, SAE1/SAE2 + UBC9, in vitro; inhibition, % at 35 µM; 290,000 compounds, 0.36% hits; AID 2006; in the data active = inhibition above about 50%, passing the limit was not always enough
Target sequence (P63279 whole entry, looked up): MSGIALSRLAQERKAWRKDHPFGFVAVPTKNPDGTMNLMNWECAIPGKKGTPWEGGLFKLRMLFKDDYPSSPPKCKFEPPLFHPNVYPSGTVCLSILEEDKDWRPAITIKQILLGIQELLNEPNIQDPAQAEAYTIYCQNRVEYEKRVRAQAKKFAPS
SUMO Mot1 rescue – blocks SUMOylation pathway, rescuing yeast Mot1-301 growth. S. cerevisiae Mot1-301 growth rescue, ATP luminescence, 38.5C; percent above DMSO median, 100 means doubled. growth rescue, % at 18.8 µM. 320,000 compounds, 1% hits. AID 2716;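 active = every valid replicate shows activation above 250% relative to neutral control wells; inactive = the rest, any valid replicate at or below 250%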
NALP1 inh – blocks the NALP1 inflammasome reconstituted in yeast. 280,000 compounds, 0.61% hits. inhibition, % at 10 µM. S. cerevisiae NALP1/ASC/caspase-1 growth, X-gal OD620, 72 h; in the data active = inhibition mostly above about 24%, no sharp cut-off; inactive = mostly below about 32%
IMP-1 inh – inhibitors of Pseudomonas aeruginosa IMP-1 metallo-beta-lactamase; purified IMP-1, nitrocefin hydrolysis, epi-absorbance fluorescence; inhibition, % at 5.6 µM; 290,000 compounds, 0.45% hits;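 active = inhibition above the mean plus 3 SD of all compounds in the same screening run, cut at about 4.5% in these data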
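assay system = purified recombinant IMP-1 metallo-beta-lactamase enzyme | schedule = 15 min preincubation plus 25 min reaction at 25 °C | signal = Epi-absorbance fluorescence, 480 nm excitation, 530 nm emission | read-out basis = percent inhibition from optical density relative to buffer-blank wells | controls = IMP-1 with DMSO as 0%, enzyme-free DMSO as 100%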
Yeast Mot1 SUMO – SUMO pathway inhibitors in yeast Mot1-301 growth. S. cerevisiae Mot1-301 galactose growth, ATP luminescence, 24 h; -100 = growth of slx-deleted rescue strain. growth activity, percent, % at 42 µM. shares compounds with SUMO Mot1 rescue. 2,300 tested, under 10 active;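 active = Signal drops as the depositor expects, and the fitted half-maximal dose is no more than ten times the top valid tested dose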;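 also: more negative values mean stronger growth rescue toward the control strain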
Numbers stand for hits; – = inactive; ? = inconclusive; · = not tested or not shown; + = active, no number. A selection: hits, their analogues and other compounds. The true share with any hit is near 2.9%.

SMILES	VIM-2 inh	DNA FID counter	UBC9 SUMO inh	SUMO Mot1 rescue	NALP1 inh	IMP-1 inh	Yeast Mot1 SUMO
O=C(Nc1ccccc1)Nc1ccc(F)cc1F	–	–	–	–	–	–	·
COC(=O)c1cccc(NC(=O)CN2C(=O)c3ccccc3C2=O)c1	–	–	–	–	–	–	·
CC(C)N1CCc2c(sc(NC(=O)c3nc4ccccc4s3)c2C(N)=O)C1	–	–	–	–	–	–	·
N#Cc1c(C(F)(F)F)cc(-c2ccccc2Cl)[nH]c1=O	–	–	–	–	–	–	·
CCOC(=O)C1CCN(C(=O)c2cc3c(=O)n4ccccc4nc3n2C)CC1	–	–	?	–	–	–	·
Cc1cc(S(=O)(=O)NCC(C)C)ccc1OCC(=O)N1CCOCC1	–	–	–	866.7	–	–	–
Cc1cc(-c2nnc3sc(C4CCCCC4)nn23)n[nH]1	–	–	–	690.8	–	–	–
O=S1(=O)N[C@H](c2ccccc2)C[C@H](c2ccc(C(F)(F)F)cc2)O1	–	–	–	–	–	–	·
O=C(COc1ccccc1)N=C1SC2CS(=O)(=O)CC2N1c1ccc(F)cc1 (centres undefined)	–	–	–	–	–	–	·
Cc1sc2nc(CN3CCCC3)nc(NCc3ccncc3)c2c1C	–	–	–	802.0	–	–	–
CCOC(=O)c1ccccc1NC(=O)C1CC(=O)N(C2CCCCC2)C1 (centres undefined)	–	–	–	385	–	–	–
O=C(COC(=O)C1CC(O)CN1S(=O)(=O)c1ccccc1[N+](=O)[O-])c1ccc[nH]1 (centres undefined)	·	·	·	–	·	·	·
CCCCC(O)(CCCC)C(=O)NN(C(=O)OC)c1ccc(C)cc1	–	–	–	446.2	–	–	–
COc1ccc(C2=NOC(C)(c3nnc(-c4ccc(Cl)cc4)o3)C2)cc1 (centres undefined)	·	·	·	–	·	·	·
O=C1CCC(C(=O)N2CCN(c3ccccc3)CC2)CN1CC1CCCCC1 (centres undefined)	–	–	–	532	–	–	–
COc1ccc(C)cc1NC(=S)N1CCN(c2ccccn2)CC1	–	–	–	513	–	–	–
O=C(NCCCC(=O)N1CCCCC1)c1ccc(Cl)cc1	–	–	–	–	–	–	·
COC(=O)C1(Cc2ccc(O)cc2)OC(=O)C(O)=C1c1ccc(O)cc1 (centres undefined)	·	·	–	381	–	·	–
COc1ccc(/C=C/C(=O)O)cc1O	·	·	·	–	·	·	·
Cc1ccc(CSCCNC(=O)c2ccc(NS(C)(=O)=O)cc2)cc1	–	–	–	453.3	–	–	–
COC(=O)c1sc(NC(=S)NC(=O)c2cccc(Br)c2)nc1C	–	–	–	–	–	–	·
CC(=O)Nc1ccc(NC(=O)c2sc(-c3ccccc3)nc2C)cc1	–	–	–	–	–	–	·
Nc1nnnn1CC(=O)N/N=C/c1cc([N+](=O)[O-])ccc1Cl	–	–	–	–	–	–	·
COc1ccc2c(c1)[C@H]1[C@H](CO2)[C@H](c2ccccc2)[C@]2(C)C(=O)Nc3ccc(Br)cc3C(=O)N12	·	·	·	548.5	·	·	–
CC(C)c1ccccc1NC(=S)N(C)C	–	–	–	–	–	–	·
SMILES	VIM-2 inh	DNA FID counter	UBC9 SUMO inh	SUMO Mot1 rescue	NALP1 inh	IMP-1 inh	Yeast Mot1 SUMO
CCCCn1c(N)c(N(Cc2ccccc2OC)C(=O)c2c(CC)noc2C)c(=O)[nH]c1=O	–	–	–	395	–	–	–
Cc1ccccc1NC(=O)c1ccccc1NC(=O)c1ccco1	–	–	–	402	–	–	–
Cc1ccc2c(c1)cc(C(=O)N[C@@H](Cc1ccccc1)C(=O)O)n2C	–	–	–	–	–	–	·
COC(=O)N/N=C/c1ccc(-c2ccc(Cl)cc2Cl)o1	–	–	–	455	–	–	–
O=c1cc(-c2ccccc2)nc(N2CCN(Cc3ccccc3)CC2)[nH]1	–	–	–	479	·	–	–
Cc1cc(=O)c(C(=O)OC(C)C(=O)NC(N)=O)nn1-c1ccc(Cl)cc1 (centres undefined)	–	–	–	–	–	–	·
COc1cc(-c2nnc3sc(C4CCCCC4)nn23)cc(OC)c1OC	–	–	–	·	·	–	·
Cc1ccc(CSCCNC(=O)c2ccc(C)cc2)cc1	–	–	–	–	–	–	·
CCOC(=O)Cc1csc(NC(=O)NC2(C(F)(F)F)Oc3ccccc3O2)n1	–	–	–	770	–	–	–
N#CCN(N=Nc1ccccc1)c1ccccc1	–	–	–	617	–	–	–
Cc1ccc(-c2ccc(/C=N\NC(=O)c3cc4c(ccc5ccccc54)o3)o2)cc1[N+](=O)[O-]	–	–	–	–	–	–	·
Cc1cc(C)c(NC(=O)CNC(=O)c2cc([N+](=O)[O-])ccc2N2CCOCC2)c(C)c1	·	·	·	507.3	·	·	–
CCOc1ccc(N2CC(C(=O)OC)CC2=O)cc1 (centres undefined)	–	–	–	385	·	–	–
O=C(CCN1C(=O)c2ccccc2C1=O)CN1CCOCC1	–	–	–	–	–	–	·
CC1=CS(=O)(=O)CC1Sc1ncn[nH]1 (centres undefined)	–	–	–	557.4	–	–	–
CCn1c(SCC(=O)Nc2ccc(NC(=O)c3ccco3)cc2)nnc1-c1cccs1	–	–	·	+	·	–	–
Cn1c(Cn2cnc([N+](=O)[O-])n2)nnc1SCC(=O)Nc1ccc(Br)cc1	–	–	–	–	–	–	·
CN(C)/C(=N\S(=O)(=O)c1ccc(F)cc1)c1ccccc1	–	–	–	–	–	–	·
CC1CCN(CCCCOc2cccc(Br)c2)CC1	–	–	–	373	–	–	–
Nc1nc(-c2ccc(Cl)cc2)nc(-c2ccc(Cl)cc2)n1	–	–	–	942	·	–	–
Nc1ccc(C2(c3ccc(N)cc3)OC(=O)c3ccccc32)cc1	–	–	–	497	–	–	–
CCOc1ccc(NC(=O)C(C)NC(=O)c2ccccc2Cl)cc1S(=O)(=O)N1CCCC1 (centres undefined)	·	·	·	–	·	·	·
COc1ccc(NC2CCCN(C(=O)CCc3scnc3C)C2)cc1 (centres undefined)	–	–	–	439	–	–	–
Cc1cc(C)c(C(=O)C(C)OC(=O)c2ccc(Cl)nc2)cc1C (centres undefined)	–	–	–	–	–	–	·
OC1CCNC(=S)N1c1ccccc1 (centres undefined)	–	–	–	–	–	–	·
CC(C)(C)N(Cc1ccccc1)C(=O)COC(=O)C1CCCCC1	·	·	·	–	·	·	·
O=C(CN1CCN(C(=O)c2ccccc2)CC1)Nc1ncc(Br)cc1Br	–	–	–	+	–	–	–
C#CCOCCOCCOCCNc1nc(N2CCN(C(=O)[C@H](CCCCN)n3cc([C@@H](N)[C@H](C)CC)nn3)CC2)nc(N2CCN(C(=O)[C@H](CCC(=O)O)n3cc([C@@H](N)CCCCN)nn3)CC2)n1	·	·	·	–	·	·	·
